{
  "source": "ChEMBL document CHEMBL2321820",
  "about": "“Discovery of HSD-621 as a Potential Agent for the Treatment of Type 2 Diabetes” (ACS Med Chem Lett, 2013)",
  "key": {"[1]": {"target": "11-beta-hydroxysteroid dehydrogenase 1 (Homo sapiens, UniProt P28845)", "sequence (P28845 whole entry)": "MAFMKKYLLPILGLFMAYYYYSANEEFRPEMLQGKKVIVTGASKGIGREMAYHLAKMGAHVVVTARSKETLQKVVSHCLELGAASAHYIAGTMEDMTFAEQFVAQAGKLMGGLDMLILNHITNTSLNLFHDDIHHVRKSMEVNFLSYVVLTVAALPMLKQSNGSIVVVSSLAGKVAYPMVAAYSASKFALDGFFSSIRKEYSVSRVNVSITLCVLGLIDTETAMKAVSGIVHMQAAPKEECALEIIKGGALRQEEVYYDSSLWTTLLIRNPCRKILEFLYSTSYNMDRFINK", "experiment": "Inhibition of human 11beta-HSD1 expressed in CHO cells using cortisone as substrate incubated for 30 mins prior to substrate addition measured after 120 mins by chemiluminescence assay"}, "Mus musculus [2]": {"organism": "Mus musculus", "experiment": "Antidiabetic activity in C57B6 DIO mouse assessed as reduction in fed glucose level at 0.3 mg/g of food after 31 days by HPLC analysis relative to untreated control", "format": "functional", "design": "scale not given: the % may be the effect or the level left", "outline": "(§1)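 Male C57B6 mice, 5.5–7 months old, kept on a 35.5% fat diet for 4 months. Compound was mixed into food at 0.3 mg drug/g food for 31 days. Controls received diet 12492. Glucose and insulin were measured fed and fasting.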"}, "[3]": {"experiment": "AUC in Beagle dog at 2 mg/kg, iv", "format": "ADME, organism-based, Canis lupus familiaris", "design": "dose 2 mg/kg, route intravenous", "conditions": "plasma", "outline": "(§2)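 Male dogs were given 2 mg/kg intravenously in 50% DMSO/50% PEG200.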"}, "[4]": {"target": "T1, Peroxisome proliferator-activated receptor delta (Homo sapiens, UniProt Q03181)", "T1 sequence (Q03181 whole entry)": "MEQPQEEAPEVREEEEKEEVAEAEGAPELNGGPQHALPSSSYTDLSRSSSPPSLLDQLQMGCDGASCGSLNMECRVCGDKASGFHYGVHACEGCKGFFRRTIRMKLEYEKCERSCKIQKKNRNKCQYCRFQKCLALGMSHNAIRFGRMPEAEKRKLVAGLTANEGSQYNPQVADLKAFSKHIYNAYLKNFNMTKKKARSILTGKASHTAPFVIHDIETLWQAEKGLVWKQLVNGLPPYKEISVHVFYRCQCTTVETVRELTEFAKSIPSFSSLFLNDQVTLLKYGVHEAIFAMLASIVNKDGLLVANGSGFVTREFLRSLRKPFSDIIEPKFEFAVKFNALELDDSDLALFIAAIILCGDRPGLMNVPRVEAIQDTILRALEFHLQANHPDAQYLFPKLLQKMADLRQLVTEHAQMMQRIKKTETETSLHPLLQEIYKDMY", "experiment": "Inhibition of PPARbeta (unknown origin)"}, "[5]": {"experiment": "AUC in C57B6 mouse at 2 mg/kg, iv", "format": "ADME, organism-based", "design": "dose 2 mg/kg, route intravenous", "conditions": "plasma", "outline": "(§3)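 Male C57B6 mice. IV dose of 2 mg/kg in 50% DMSO/50% PEG200. Oral dose of 10 mg/kg in 2% Tween/0.5% methyl cellulose in water. Values are PK parameters from the iv and po arms.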"}, "[6]": {"experiment": "Half life in Beagle dog at 2 mg/kg, iv", "format": "ADME, organism-based, Canis lupus familiaris", "design": "dose 2 mg/kg, route intravenous", "conditions": "in vivo", "outline": "as §2"}, "[7]": {"experiment": "Volume of distribution at steady state in C57B6 mouse at 2 mg/kg, iv", "format": "ADME, organism-based", "design": "dose 2 mg/kg, route intravenous", "conditions": "in vivo, read-out: Vdss", "outline": "as §3"}, "Rattus norvegicus": {"system": "Rattus norvegicus", "experiment": "Toxicity in rat at 200 to 2000 mg/kg", "format": "organism-based", "design": "dose 200-2000 mg/kg", "conditions": "in vivo", "outline": "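14-day safety assessment and metabolism study in rats at 200, 600 and 2000 mg/kg.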"}, "Mus musculus [8]": {"organism": "Mus musculus", "experiment": "Antidiabetic activity in C57B6 DIO mouse assessed as reduction in fasting insulin level at 0.3 mg/g of food after 31 days by HPLC analysis relative to untreated control", "format": "functional", "design": "scale not given: the % may be the effect or the level left", "outline": "as §1"}, "[9]": {"experiment": "Oral bioavailability in Beagle dog at 5 mg/kg", "conditions": "in vivo"}, "[10]": {"experiment": "Volume of distribution at steady state in Sprague-Dawley rat at 2 mg/kg, iv", "format": "ADME, organism-based", "design": "dose 2 mg/kg, route intravenous", "conditions": "in vivo, read-out: Vdss", "outline": "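Sprague-Dawley rats given a single iv dose of 2 mg/kg in 50% DMSO/50% PEG200. A separate oral arm received 10 mg/kg in 2% Tween/0.5% methyl cellulose in water.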"}, "[11]": {"experiment": "Half life in mouse liver microsomes", "format": "ADME, Microsome"}, "Mus musculus [12]": {"organism": "Mus musculus", "experiment": "Toxicity in C57B6 DIO mouse assessed as reduction of food intake at 0.3 mg/g of food after 31 days", "format": "organism-based", "conditions": "in vivo, po, 744 h"}, "Mus musculus [13]": {"organism": "Mus musculus", "experiment": "Toxicity in C57B6 DIO mouse assessed as elevation of alanine aminotransferase at 0.3 mg/g of food after 31 days", "format": "organism-based", "conditions": "in vivo, po, 744 h"}, "[14]": {"experiment": "Half life in Beagle dog at 5 mg/kg, po", "conditions": "in vivo"}, "[15]": {"target": "11-beta-hydroxysteroid dehydrogenase 1 (Mus musculus, UniProt P50172)", "sequence (P50172 whole entry)": "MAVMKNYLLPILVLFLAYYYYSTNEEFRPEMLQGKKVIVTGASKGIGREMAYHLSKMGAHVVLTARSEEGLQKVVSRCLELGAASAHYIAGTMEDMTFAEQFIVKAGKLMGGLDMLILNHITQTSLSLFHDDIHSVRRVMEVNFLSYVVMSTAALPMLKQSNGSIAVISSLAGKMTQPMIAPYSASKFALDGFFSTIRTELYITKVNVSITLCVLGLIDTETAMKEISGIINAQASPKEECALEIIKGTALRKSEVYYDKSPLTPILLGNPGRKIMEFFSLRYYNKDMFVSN", "experiment": "Inhibition of mouse 11beta-HSD1 expressed in CHO cells […] incubated for 30 mins prior to substrate addition measured after 120 mins by chemiluminescence assay in presence of 10% human serum", "format": "cell-based", "outline": "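Cell-based assay with 10% (v/v) human serum in the culture medium. Run in duplicate, with 11-point 2-fold dilutions giving the IC50. Lower threshold was 10 nM.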"}, "[16]": {"experiment": "Tmax in Beagle dog at 5 mg/kg, po", "conditions": "in vivo"}, "[17]": {"target": "T2, Peroxisome proliferator-activated receptor alpha (Homo sapiens, UniProt Q07869)", "T2 sequence (Q07869 whole entry)": "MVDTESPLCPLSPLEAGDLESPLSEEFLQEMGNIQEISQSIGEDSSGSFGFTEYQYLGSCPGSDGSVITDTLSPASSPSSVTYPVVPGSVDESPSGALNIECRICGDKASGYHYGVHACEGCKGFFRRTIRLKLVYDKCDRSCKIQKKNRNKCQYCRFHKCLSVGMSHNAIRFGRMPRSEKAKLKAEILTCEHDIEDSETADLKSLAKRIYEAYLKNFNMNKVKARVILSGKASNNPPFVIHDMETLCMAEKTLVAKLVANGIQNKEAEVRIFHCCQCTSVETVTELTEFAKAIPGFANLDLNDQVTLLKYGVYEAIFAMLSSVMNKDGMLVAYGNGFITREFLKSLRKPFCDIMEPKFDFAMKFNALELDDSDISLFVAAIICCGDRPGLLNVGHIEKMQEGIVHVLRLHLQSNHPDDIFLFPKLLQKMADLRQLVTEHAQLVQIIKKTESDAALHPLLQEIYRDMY", "experiment": "Inhibition of PPARalpha (unknown origin)"}, "Mus musculus [18]": {"organism": "Mus musculus", "experiment": "Antidiabetic activity in C57B6 DIO mouse assessed as reduction in fed insulin level at 0.3 mg/g of food after 31 days by HPLC analysis relative to untreated control", "format": "functional", "design": "scale not given: the % may be the effect or the level left", "outline": "as §1"}},
  "data": [
    {"molecule": "C[C@@H]1CN(c2ccc(F)cc2C(F)(F)F)CCN1S(=O)(=O)c1ccc([C@@](O)(C(N)=O)C(F)(F)F)s1", "values": [
      {"measurement": "IC50", "setting": "[1]", "value": 10, "unit": "nM"},
      {"measurement": "Activity", "setting": "Mus musculus [2]", "value": 19, "unit": "%"},
      {"measurement": "AUC", "setting": "[3]", "value": 32400, "unit": "ng·h/mL"},
      {"measurement": "IC50", "setting": "[4]", "value": "> 100000", "unit": "nM"},
      {"measurement": "AUC", "setting": "[5]", "value": 3600, "unit": "ng·h/mL"},
      {"measurement": "half-life", "setting": "[6]", "value": 20.3, "unit": "h"},
      {"measurement": "Vd", "setting": "[7]", "value": 4.2, "unit": "L/kg"},
      {"measurement": "Activity", "setting": "Rattus norvegicus", "value": "Non-toxic"},
      {"measurement": "Activity", "setting": "Mus musculus [8]", "value": 33, "unit": "%"},
      {"measurement": "bioavailability", "setting": "[9]", "value": 54, "unit": "%"},
      {"measurement": "Vd", "setting": "[10]", "value": 3.8, "unit": "L/kg"},
      {"measurement": "half-life", "setting": "[11]", "value": "> 0.5", "unit": "h"},
      {"measurement": "Activity", "setting": "Mus musculus [12]", "value": "Non-toxic"},
      {"measurement": "Activity", "setting": "Mus musculus [13]", "value": "Non-toxic"},
      {"measurement": "half-life", "setting": "[14]", "value": 17.2, "unit": "h"},
      {"measurement": "IC50", "setting": "[15]", "value": 10, "unit": "nM"},
      {"measurement": "Tmax", "setting": "[16]", "value": 2.8, "unit": "h"},
      {"measurement": "IC50", "setting": "[17]", "value": "> 100000", "unit": "nM"},
      {"measurement": "Activity", "setting": "Mus musculus [18]", "value": 44, "unit": "%"}
    ]}
  ]
}
